From ChEMBL document CHEMBL1138191, “Synthesis, pharmacological evaluation, and molecular modeling studies of novel peptidic CAAX analogues as farnesyl-protein-transferase inhibitors” (J Med Chem, 2006) come the findings set out here.

The test system of one assay is MCF10. The experiment in a line: Antiproliferative activity against MCF10 cell line. The assay is classed as functional, cell-based. As to conditions: Homo sapiens.
The test system of another assay is LoVo. As to the kind of experiment: Antiproliferative activity against LoVo cell line. As to conditions: Homo sapiens. It counts as functional, cell-based. In outline:
(§1)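 Monolayers in RPMI-1640 with 10% FBS, seeded ~10% confluent and allowed 24 h recovery. Compounds in DMSO at varying concentrations for 24 h (37 °C, 5% CO2), then washout and 48 h further growth. Viability by sulforhodamine B; %T/C relative to vehicle-treated controls; 50% growth-inhibitory concentration taken from dose/effect curve.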

A short description of assay [1]: Inhibitory activity against farnesyl transferase.
For a further assay, the system named is FRTL-5. The experiment in a line: Antiproliferative activity against FRTL5 cell line. As to conditions: Rattus norvegicus. The assay is classed as functional, cell-based. In outline: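 FRTL-5 rat thyroid cells were grown in Coon's modified Ham F12 with 5% calf serum plus six hormones, including TSH 1 × 10^-10 M. Cells were seeded at ~10% confluency and attached for 24 h. Compounds in DMSO were applied for 24 h at 37 °C in 5% CO2, then washed out, followed by 48 h culture. SRB read-out, %T/C; IC50 from dose/effect curve; vehicle controls.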

A further assay has as its system T47D. The experiment in a line: Antiproliferative activity against T47D cell line. It counts as functional, cell-based. As to conditions: Homo sapiens. In outline:
as §1

A further assay concerns MDA-MB-231. As to the kind of experiment: Antiproliferative activity against MDA-MB-231 cell line. The conditions noted are these: Homo sapiens. It counts as functional, cell-based. The method in brief: as §1
A further assay concerns NIH3T3. The experiment in a line: Antiproliferative activity against NIH3T3 cell line. As to conditions: Mus musculus. The assay is classed as functional, cell-based. In outline:
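NIH3T3 fibroblasts were grown in DMEM with 10% calf serum and seeded at ~10% confluency with 24 h attachment. A range of compound concentrations in DMSO was applied for 24 h at 37 °C in 5% CO2, then washed off, followed by 48 h further incubation. Growth by sulforhodamine B; %T/C versus vehicle; IC50 from dose/effect curve.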

The subject of a further assay is MCF7. As to the kind of experiment: Antiproliferative activity against MCF7 cell line. The conditions noted are these: Homo sapiens. It counts as functional, cell-based. In outline:
as §1

Calls of active or inactive are those of the source. No cut-off for these calls is given here.

On to `CSCC[C@H](NC(=O)[C@H](Cc1ccc(C)cc1C)NC(=O)[C@@H](NC(=O)[C@@H](N)CS)C(C)C)C(=O)O`, for which the result in the assay on MCF10, in the assay on LoVo, in the assay with FRTL-5, in the assay on T47D, with MDA-MB-231 and in the assay with NIH3T3 was inactive. Besides, the outcome with MCF7 was inactive. In assay [1], this compound registered an IC50 of 2.2 µM.
Consider `COC(=O)[C@H](CCSC)NC(=O)[C@H](Cc1ccc(O)c(C)c1C)NC(=O)[C@@H](NC(=O)[C@@H](N)CS)C(C)C`, for which the IC50 in the assay with LoVo is 9.1 µM; in assay [1] it was 20.4 µM; in the assay with T47D, 90 µM; with MDA-MB-231, 83 µM; in the assay on MCF7, 65 µM.
With `CSCC[C@H](NC(=O)[C@H](Cc1ccc(O)c(C)c1C)NC(=O)[C@@H](NC(=O)[C@@H](N)CS)C(C)C)C(=O)O`, the result in the assay with MCF10, with LoVo, in the assay on FRTL-5, in the assay on T47D, in the assay on MDA-MB-231 and in the assay on NIH3T3 was inactive. The outcome in the assay on MCF7 was inactive. Moreover, half-maximal inhibition in assay [1] (IC50) required 0.1 µM.
On to `CSCC[C@H](NC(=O)[C@H](Cc1ccc(O)cc1C)NC(=O)[C@@H](NC(=O)[C@@H](N)CS)C(C)C)C(=O)O`, for which the outcome in the assay with MCF10, with LoVo, in the assay with FRTL-5, in the assay with T47D, in the assay with MDA-MB-231 and in the assay with NIH3T3 was inactive. Further, the result in the assay with MCF7 was inactive. The same compound displayed an IC50 in assay [1] of 4.3 µM.
On to `CSCC[C@H](NC(=O)[C@H](Cc1cc(C)c(O)cc1C)NC(=O)[C@@H](NC(=O)[C@H](CS)NC=O)C(C)C)C(=O)O`, for which half-maximal inhibition in assay [1] (IC50) required 5.5 µM.
As to `CSCC[C@H](NC(=O)[C@H](Cc1cc(C)c(O)cc1C)NC(=O)[C@@H](NC(=O)[C@@H](N)CS)C(C)C)C(=O)O`, the result in the assay with MCF10, with LoVo, with FRTL-5, in the assay with T47D, with MDA-MB-231 and in the assay with NIH3T3 was inactive. Further, the result in the assay on MCF7 was inactive. In assay [1], 2.5 µM corresponded to half-maximal inhibition (IC50).
Consider `COC(=O)[C@H](CCSC)NC(=O)[C@@H](Cc1ccc(O)c(C)c1C)NC(=O)[C@@H](NC(=O)[C@@H](N)CS)C(C)C`, for which the result in the assay with MCF10, in the assay on LoVo, with FRTL-5, in the assay on T47D, in the assay on MDA-MB-231 and in the assay on NIH3T3 was inactive. Moreover, in the assay with MCF7, the outcome was inactive. It took 70.5 µM to reach half-maximal inhibition in assay [1] (IC50).
`CSCC[C@H](NC(=O)[C@@H](Cc1ccc(O)c(C)c1C)NC(=O)[C@@H](NC(=O)[C@@H](N)CS)C(C)C)C(=O)O`: the outcome with MCF10, in the assay with LoVo, in the assay on FRTL-5, in the assay on T47D, with MDA-MB-231 and with NIH3T3 was inactive. Besides, the outcome with MCF7 was inactive. In addition, the IC50 in assay [1] is 4.3 µM.
Take `CSCC[C@H](NC(=O)[C@@H](Cc1ccc(O)cc1C)NC(=O)[C@@H](NC(=O)[C@@H](N)CS)C(C)C)C(=O)O`: the result with MCF10, with LoVo, in the assay on FRTL-5, with T47D, with MDA-MB-231 and in the assay with NIH3T3 was inactive. Besides, the result with MCF7 was inactive. The compound further had an IC50 in assay [1] of 11.4 µM.
As for `CSCC[C@H](NC(=O)[C@H](Cc1ccc(O)c(C)c1C)NC(=O)[C@@H](NC(=O)[C@H](CS)NC=O)C(C)C)C(=O)O`, the figures for the IC50 (in assay [1]; with T47D; in the assay with MDA-MB-231) were 10.3 µM, 100 µM and 100 µM, respectively.
As for `CSCC[C@H](NC(=O)[C@@H](Cc1cc(C)c(O)cc1C)NC(=O)[C@@H](NC(=O)[C@@H](N)CS)C(C)C)C(=O)O`, the outcome in the assay on MCF10, in the assay with LoVo, in the assay on FRTL-5, in the assay with T47D, in the assay on MDA-MB-231 and in the assay with NIH3T3 was inactive. Besides, the result in the assay on MCF7 was inactive. Also, 10.5 µM corresponded to half-maximal inhibition in assay [1] (IC50).
Consider `CSCC[C@H](NC(=O)[C@@H](Cc1cc(C)c(O)cc1C)NC(=O)[C@@H](NC(=O)[C@H](CS)NC=O)C(C)C)C(=O)O`, for which the half-inhibitory concentration (IC50) in assay [1] stood at 10.2 µM.
With `CSCC[C@H](NC(=O)[C@@H](Cc1ccc(C)cc1C)NC(=O)[C@@H](NC(=O)[C@@H](N)CS)C(C)C)C(=O)O`, the outcome in the assay with MCF10, with LoVo, with FRTL-5, with T47D, in the assay on MDA-MB-231 and with NIH3T3 was inactive. The result in the assay with MCF7 was inactive. In assay [1], this compound registered an IC50 of 4.3 µM.
Take `CSCC[C@H](NC(=O)[C@H]1CC2CCCCC2N1C(=O)[C@@H](NC(=O)[C@@H](N)CS)C(C)C)C(=O)O` (stereo not given in full): the outcome in the assay on MCF10, in the assay with LoVo, in the assay on FRTL-5, in the assay on T47D, in the assay on MDA-MB-231 and in the assay on NIH3T3 was inactive. Moreover, the result with MCF7 was inactive. Inhibition in assay [1] was half-maximal at 1 µM (IC50).

A word on the IC50: it is the midpoint of a concentration-inhibition curve. Read a low IC50 as greater potency.
